Most compounds without a hit are left out; they make up all but 3.5% or so of the library.
MrgX1 ag – agonists of human MrgX1 receptor, primary screen, HEK293 cells, Fluo-4 calcium flux. Mas-related G-protein coupled receptor member X1 (Homo sapiens), Q96LB2. Fluo-4 calcium fluorescence, agonist mode; active compounds read high. B-score at 10 µM. 310,000 tested, 0.44% active. AID 588627, 2011;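 active means calcium response B-score plate-corrected fluorescence ratio at least 3 library SD, with starting fluorescence B-score inside 5 SD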
Target sequence (Q96LB2 whole entry, looked up): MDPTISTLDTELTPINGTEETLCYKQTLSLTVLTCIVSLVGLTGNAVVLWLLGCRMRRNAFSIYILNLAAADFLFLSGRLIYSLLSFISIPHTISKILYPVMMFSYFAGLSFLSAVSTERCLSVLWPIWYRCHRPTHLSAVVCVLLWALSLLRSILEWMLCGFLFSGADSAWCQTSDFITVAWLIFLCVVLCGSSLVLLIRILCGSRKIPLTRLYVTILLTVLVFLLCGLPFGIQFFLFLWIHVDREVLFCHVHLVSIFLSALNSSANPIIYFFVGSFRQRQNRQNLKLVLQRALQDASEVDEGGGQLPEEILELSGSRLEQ
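Test system: HEK293 cells stably expressing human MrgX1 receptor; amount: 15,000 cells per well; doses: compound delivered in addition one of three; times: overnight plating before 1 h dye loading; detection: Fluo-4 NW calcium-flux fluorescence, kinetic read; read-out basis: B-scored fluorescence response ratio; controls: positive and negative controls per plate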
RGS4 block – RGS4 inhibitors, primary screen, cell-based, HEK293 M3R inducible RGS4, calcium flux. B-score at 10 µM. Regulator of G-protein signaling 4 (Homo sapiens), P49798. Fluo-4 calcium flux; active compounds read high; triggered by carbachol at its EC20. 310,000 tested, 0.45% active. AID 463165, 2010;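 active means B-score, a plate-corrected calcium signal, over three deviations above library mean, with baseline fluorescence within five deviations of library mean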;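 further: RGS4 expression induced by doxycycline in cells with stable M3 receptor; B-score is computed from the integrated fluorescence ratio over baseline after carbachol; higher B-score means a larger calcium signal and so more RGS4 inhibition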
Target sequence (P49798 whole entry, looked up): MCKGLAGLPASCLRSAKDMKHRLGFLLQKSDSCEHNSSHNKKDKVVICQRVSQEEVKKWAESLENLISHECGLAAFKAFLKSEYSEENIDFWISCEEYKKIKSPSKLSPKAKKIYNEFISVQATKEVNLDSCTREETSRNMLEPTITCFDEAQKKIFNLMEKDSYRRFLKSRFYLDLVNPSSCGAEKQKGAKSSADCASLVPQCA
MrgX1 antag – antagonists of human MrgX1 receptor, primary screen, HEK293 cells, Fluo-4 calcium flux; 310,000 tested, 1.3% active; AID 588676, 2011; Mas-related G-protein coupled receptor member X1 (Homo sapiens), Q96LB2; BAM8-22 antagonism; active compounds read low; B-score at 10 µM;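 active means calcium-response B-score plate-corrected more than 3 library SD below zero, starting fluorescence within 5 deviations, no agonist response on first addition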;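 further: peak minus trough fluorescence over baseline after final BAM8-22 challenge near maximal dose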
RGS4 pot – RGS4 potentiators or activators, primary screen, cell-based, HEK293 M3R inducible RGS4, calcium flux | B-score at 10 µM | AID 463111, 2010 | carbachol calcium flux Fluo4; active compounds read low | 310,000 tested, 0.92% active;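 active means B-score of the integrated calcium signal more than 4 SD below the library mean, with starting fluorescence not abnormally high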;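 further: negative B-score means reduced calcium response which marks RGS4 activation or potentiation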
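Material: Inducible-RGS4 HEK293 cells carrying M3 receptor; also added: carbachol at ECmax as muscarinic agonist stimulus; incubation: compound preincubation 20 min at room temperature before agonist; signal: Fluo4-AM (2 µM) calcium-flux fluorescence, kinetic read; measure: integrated calcium ratio converted to B score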
MrgX1 PAM – positive allosteric modulators of MrgX1, primary screen, HEK293 cells, Fluo-4 calcium flux; B-score at 10 µM; FDSS; active compounds read high; 310,000 tested, 0.63% active; Mas-related G-protein coupled receptor member X1 (Homo sapiens), Q96LB2;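 active means plate-corrected calcium response at least 3 library SD above typical, normal starting fluorescence, not activating the receptor alone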;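 further: compound read alongside a low EC10 to EC30 dose of BAM8-22 agonist; peak minus trough fluorescence over baseline measured at the second addition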
MrgX1 PAM conf – MrgX1 positive allosteric modulators, duplicate retest, confirmation, HEK293 cells, Fluo-4 calcium flux; shares compounds with MrgX1 PAM; Fluo-4 calcium fluorescence, FDSS; activation (ratio percentage), % at 10 µM; 1,200 tested, 13% active; AID 602413, 2012;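 active means ratio at least 3 SD above the weak peptide control, stable starting fluorescence, no direct agonism earlier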;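 further: compound followed by low BAM8-22 agonist challenge near EC20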
HEK293 Ca flux – nonspecific calcium signal in parental HEK293, confirmation, counter-screen for MrgX1 antagonist project, parental HEK293 cells, Fluo-4 calcium flux; shares compounds with MrgX1 antag; Fluo-4 calcium fluorescence, FDSS; fluorescence ratio F(max-min)/F0 at 10 µM; 4,000 tested, 2% active; AID 624111, 2012;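 active means duplicate-averaged calcium fluorescence ratio at least three times the standard deviation of buffer wells, a nonspecific response in parental cells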
HEK293 Ca counter – calcium response in parental HEK293 cells, primary screen, counter-screen for MrgX1 allosteric activator project, cell-based, Fluo-4 calcium flux, duplicate | shares compounds with MrgX1 antag | Fluo-4 fluorescence ratio; active compounds read high | fluorescence ratio F(max-min)/F0 at 10 µM | 4,000 tested, 0.4% active;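 active means calcium fluorescence ratio, averaged over duplicates, at least 3 SD of the buffer-well ratio, meaning a nonspecific response in receptor-free cells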;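 further: untransfected parental HEK293 lacking MrgX1 used as counterscreen for MrgX1 allosteric activators; fluorescence change taken during the second addition on a kinetic imager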
HEK293 Ca cntr2 – calcium response in parental HEK293 cells, primary screen, counter-screen for MrgX1 agonist project, cell-based, Fluo-4 calcium flux, duplicate, agonist mode; shares compounds with MrgX1 antag; Fluo-4 calcium fluorescence (FDSS); active compounds read high; fluorescence ratio F(max-min)/F0 at 10 µM; 4,000 tested, 8.7% active; AID 624115, 2012;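 active means calcium fluorescence ratio at least three times the spread of buffer wells, meaning a non-specific response in parental cells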
Numbers stand for hits.

Results for CC1CCCN(C(=O)CSc2nnc(-c3c[nH]c4ccccc34)o2)C1 (stereo not given) ?
MrgX1 ag: inactive; RGS4 block: inactive; MrgX1 antag: inactive; RGS4 pot: inactive; MrgX1 PAM: 9.5; MrgX1 PAM conf: 8.7%; HEK293 Ca flux: inactive; HEK293 Ca counter: inactive; HEK293 Ca cntr2: inactive

What do the screens show for `COc1cc2c(cc1OC)C1(Nc3c-2c(C)nn3-c2ccccc2)C(=O)Nc2ccccc21` (stereo not given)?
MrgX1 ag: inactive; MrgX1 antag: inactive; MrgX1 PAM: 6.7; MrgX1 PAM conf: inactive; HEK293 Ca flux: inactive; HEK293 Ca counter: inactive; HEK293 Ca cntr2: inactive

Results for Cc1ccc2[nH]cc(C(=O)CCl)c2c1 ?
MrgX1 ag: inactive; RGS4 block: inactive; MrgX1 antag: inactive; RGS4 pot: inactive; MrgX1 PAM: 7.4; MrgX1 PAM conf: inactive; HEK293 Ca flux: inactive; HEK293 Ca counter: inactive; HEK293 Ca cntr2: inactive

Results for CCCc1c(C(=O)Nc2ccc(F)cc2F)cnn1-c1ccccc1 ?
MrgX1 ag: inactive; RGS4 block: inactive; MrgX1 antag: inactive; RGS4 pot: inactive; MrgX1 PAM: 11; MrgX1 PAM conf: inactive; HEK293 Ca flux: inactive; HEK293 Ca counter: inactive; HEK293 Ca cntr2: inactive

Results for Cc1ccc(NC(=S)NCC2CCN(C(C)c3ccccc3)C2)cc1 (stereo not given) ?
MrgX1 ag: inactive; RGS4 block: inactive; MrgX1 antag: inactive; RGS4 pot: inactive; MrgX1 PAM: 22; MrgX1 PAM conf: inactive; HEK293 Ca flux: inactive; HEK293 Ca counter: inactive; HEK293 Ca cntr2: inactive

What do the screens show for `CN(Cc1ccc(C#CCCO)cc1)CC1CCCN(CCc2ccc(Cl)cc2)C1` (stereo not given)?
MrgX1 ag: inactive; RGS4 block: inactive; MrgX1 antag: inactive; RGS4 pot: inactive; MrgX1 PAM: inactive

Results for CCC1C(=NO)C(CC)C(c2ccccc2)NC1c1ccccc1 (stereo not given) ?
MrgX1 ag: inactive; RGS4 block: inactive; MrgX1 antag: inactive; RGS4 pot: inactive; MrgX1 PAM: 23; MrgX1 PAM conf: inactive; HEK293 Ca flux: inactive; HEK293 Ca counter: inactive; HEK293 Ca cntr2: inactive

How did O=C(NCc1ccncc1)C(=O)N/N=C/c1ccccn1 do in these assays?
MrgX1 ag: inactive; RGS4 block: inactive; MrgX1 antag: inactive; RGS4 pot: inactive; MrgX1 PAM: inactive

Results for CCCCNC(=O)C(=O)N/N=C/c1ccc(OCC(=O)Nc2cccc(OC)c2)c(OC)c1 ?
MrgX1 ag: inactive; RGS4 block: inactive; MrgX1 antag: inactive; RGS4 pot: inactive; MrgX1 PAM: inactive

What do the screens show for `CC1CCN(C(=O)c2cc3nc(-c4ccccc4)cc(-c4ccccc4)n3n2)CC1`?
MrgX1 ag: inactive; RGS4 block: inactive; MrgX1 antag: inactive; RGS4 pot: inactive; MrgX1 PAM: inactive

Results for COCCNC(=O)c1ccc2c(c1)ncn2-c1cccc(C)c1 ?
MrgX1 ag: inactive; RGS4 block: inactive; MrgX1 antag: inactive; RGS4 pot: inactive; MrgX1 PAM: inactive

How did O=C(CSc1nc2ccccc2[nH]1)NCc1ccc(F)cc1 do in these assays?
MrgX1 ag: inactive; RGS4 block: inactive; MrgX1 antag: inactive; RGS4 pot: inactive; MrgX1 PAM: 9.5; MrgX1 PAM conf: inactive; HEK293 Ca flux: inactive; HEK293 Ca counter: inactive; HEK293 Ca cntr2: inactive

Results for CC(=O)c1ccc(N(CC(=O)NC2CCCC2)C(=O)c2csnn2)cc1 ?
MrgX1 ag: inactive; RGS4 block: inactive; MrgX1 antag: inactive; RGS4 pot: inactive; MrgX1 PAM: inactive

How did NC(=O)COC(=O)c1cccc(S(=O)(=O)N2CCCCC2)c1 do in these assays?
MrgX1 ag: inactive; RGS4 block: inactive; MrgX1 antag: inactive; RGS4 pot: inactive; MrgX1 PAM: 10.6; MrgX1 PAM conf: inactive; HEK293 Ca flux: inactive; HEK293 Ca counter: inactive; HEK293 Ca cntr2: inactive

Results for CC1CCN(C(=O)c2ccc(-c3ccccc3Cl)o2)CC1 ?
MrgX1 ag: inactive; RGS4 block: inactive; MrgX1 antag: inactive; RGS4 pot: inactive; MrgX1 PAM: 7.64; MrgX1 PAM conf: inactive; HEK293 Ca flux: inactive; HEK293 Ca counter: inactive; HEK293 Ca cntr2: inactive

What do the screens show for `CC1(C)C(=O)OC(/C=C\c2cccc([N+](=O)[O-])c2)C(C)(C)C1=O` (stereo not given)?
MrgX1 ag: inactive; RGS4 block: inactive; MrgX1 antag: inactive; RGS4 pot: inactive; MrgX1 PAM: inactive

How did COc1ccc(-c2nn(-c3ccccc3)cc2CO)cc1 do in these assays?
MrgX1 ag: inactive; RGS4 block: inactive; MrgX1 antag: inactive; RGS4 pot: inactive; MrgX1 PAM: 10; MrgX1 PAM conf: inactive; HEK293 Ca flux: inactive; HEK293 Ca counter: inactive; HEK293 Ca cntr2: inactive

What do the screens show for `N#Cc1ccc(/C=C/C(=O)c2ccco2)cc1`?
MrgX1 ag: inactive; RGS4 block: inactive; MrgX1 antag: inactive; RGS4 pot: inactive; MrgX1 PAM: inactive

How did COc1ccccc1N1CCN(C2=Nc3cccc4cccc2c34)CC1 do in these assays?
MrgX1 ag: inactive; RGS4 block: inactive; MrgX1 antag: inactive; RGS4 pot: -7; MrgX1 PAM: 8.9; MrgX1 PAM conf: inactive; HEK293 Ca flux: inactive; HEK293 Ca counter: inactive; HEK293 Ca cntr2: inactive

How did CN(CCC1CCOCC1)C(=O)CC1C(=O)NCCN1Cc1ccccc1F (stereo not given) do in these assays?
MrgX1 ag: inactive; RGS4 block: inactive; MrgX1 antag: inactive; RGS4 pot: inactive; MrgX1 PAM: inactive

Results for c1ccc(-c2ccc3ccccc3n2)cc1 ?
MrgX1 ag: inactive; RGS4 block: inactive; MrgX1 antag: inactive; RGS4 pot: inactive; MrgX1 PAM: inactive

Assay outcomes deposited in PubChem BioAssay by Johns Hopkins Ion Channel Center.
